HUVEC prolif 384 – inhibitors of human endothelial cell proliferation. 1.1% of 86,000 active. HUVEC proliferation, CellTiter-Glo luminescence, 72 h; stronger effect = lower value. viability, % at 10 µM (by protocol). AID 648;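 active = viability at or below 30%; inactive = viability above 30%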;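 note: 100% = median luminescence of DMSO-only cell control wells on each plate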
PTEN del growth – suppresses growth of cells with PTEN deletion. HCT116 PTEN-null viability, CellTiter-Glo, 60 h; stronger effect = lower value. viability, % at 10 µM. 1.2% of 140,000 active;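 active = viability at or below a set limit, 4 SD under the median of all tested compounds, cut at about 3.7% in these data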;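 note: PTEN knockout HCT116 line with beta catenin targeted HCT116 as companion control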
H69AR inhibit – growth inhibitors of human H69AR lung tumor cells; viability, % at 10 µM; 6% of 85,000 active; AID 598; H69AR lung tumor viability, ATP luminescence, 72 h; stronger effect = lower value;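 active = viability at or below 40%; inactive = viability above 40%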;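 note: multidrug resistant small cell line overexpressing MRP-1 efflux transporter; 100% = mean luminescence of untreated control wells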
bCat KO growth – beta-catenin-lacking colon tumor cell growth suppression | 1.5% of 140,000 active | viability, % at 10 µM | HCT116 beta-catenin knockout viability, CellTiter-Glo, 60 h; stronger effect = lower value;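 active = viability at or under a set limit, the compound median less 4 SD, cut at about 6% in these data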;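 note: 0% = Hyamine 1622 control at 20 µM and 100% = untreated cell control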
Lung fibro prol – blocks proliferation of human lung fibroblasts. 1.1% of 85,000 active. AID 719. LL 47 human lung fibroblast viability, ATP luminescence; stronger effect = lower value. viability, % at 10 µM;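 active = viability at or below 50% in the single dose screen; inactive = viability above 50%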;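 note: compound exposure lasted 72 h before the ATP readout; 100% = median luminescence of untreated cell-only wells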
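Assay system: human lung fibroblast line LL 47, low passage. Input: 1,150 fibroblasts seeded per well. Times: overnight cell rest, 72 h compound treatment at 37 °C. Evaluation: % viability of median cell-only signal. Technique: luminescent ATP detection, CellTiter-Glo. Control set: cell-only wells, no compound.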
The depositor's hits bear a star. Many of the other results were omitted from the sample, so hits are more common in it than they were.

Results for CCOC(=O)c1c(-c2ccc(OC)cc2)oc2ccc(OC(=O)N(C)C)cc12 ?
HUVEC prolif 384: 72; PTEN del growth: 55; H69AR inhibit: 33*; bCat KO growth: 58; Lung fibro prol: 103

What do the screens show for `CCCCSC1=NN1c1nc(N)nc(C)c1CC`?
HUVEC prolif 384: 88; PTEN del growth: 108; H69AR inhibit: 71; bCat KO growth: 101; Lung fibro prol: 97

What do the screens show for `Cn1c(O)c(/C=N/c2ccccn2)c(=O)n(C)c1=O`?
HUVEC prolif 384: 90; PTEN del growth: 104; H69AR inhibit: 84; bCat KO growth: 92; Lung fibro prol: 100

How did CN1C[C@H](CNC(=O)OCc2ccccc2)C[C@@H]2c3cccc4c3c(cn4C)C[C@H]21 do in these assays?
HUVEC prolif 384: 3.9*; PTEN del growth: 41; H69AR inhibit: 1.7*; bCat KO growth: 32; Lung fibro prol: 76

Results for Nc1c(C(=O)NCc2ccco2)c2nc3ccccc3nc2n1Cc1ccccc1 ?
PTEN del growth: 33; bCat KO growth: 53

How did CC(C)OCCCNC(=O)c1c(N)n(CC2CCCO2)c2nc3ccccc3nc12 (configuration not stated) do in these assays?
HUVEC prolif 384: 74; PTEN del growth: 39; H69AR inhibit: 62; bCat KO growth: 46; Lung fibro prol: 96

Results for CC(C)CNC(=O)c1c(N)n(Cc2ccc3c(c2)OCO3)c2nc3ccccc3nc12 ?
HUVEC prolif 384: 49; PTEN del growth: 20; H69AR inhibit: 26*; bCat KO growth: 32; Lung fibro prol: 88

Results for C=CCn1c(O)c(C(C)=NCc2cc(OC)cc(OC)c2)c(=O)[nH]c1=O ?
HUVEC prolif 384: 26*; PTEN del growth: 32; H69AR inhibit: 38*; bCat KO growth: 27; Lung fibro prol: 48*

How did c1ccc2cc3cc4ccccc4cc3cc2c1 do in these assays?
HUVEC prolif 384: 90; H69AR inhibit: 101; Lung fibro prol: 85

Results for CCCCCCn1c(=O)c(C(=O)Nc2c(C)n(C)n(-c3ccccc3)c2=O)c(O)c2ccccc21 ?
HUVEC prolif 384: 51; H69AR inhibit: 12*; Lung fibro prol: 62

Results for CCCCn1c(O)c(C(CC)=NCc2cccnc2)c(=O)[nH]c1=O ?
HUVEC prolif 384: 90; PTEN del growth: 95; H69AR inhibit: 67; bCat KO growth: 93; Lung fibro prol: 96

Results for CN1CCC(N(C)c2ncnc3ccc(Br)cc23)CC1 ?
HUVEC prolif 384: 82; PTEN del growth: 94; H69AR inhibit: 86; bCat KO growth: 84; Lung fibro prol: 102

How did CCCCC(C)C(OC(=O)CC(CC(=O)O)C(=O)O)C(CC(C)CC(O)CCCCC(O)CC(O)C(C)N)OC(=O)CC(CC(=O)O)C(=O)O (configuration not stated) do in these assays?
PTEN del growth: 103; bCat KO growth: 93

Results for CCOC(=O)c1c(C)n(Cc2ccccc2)c2ccc(OCC(O)Cn3nc(C)cc3C)cc12 (configuration not stated) ?
HUVEC prolif 384: 61; PTEN del growth: 66; H69AR inhibit: 12*; bCat KO growth: 73; Lung fibro prol: 100

What do the screens show for `CCCNC(=O)c1c(N)n(CC2CCCO2)c2nc3ccccc3nc12` (configuration not stated)?
HUVEC prolif 384: 67; PTEN del growth: 63; H69AR inhibit: 87; bCat KO growth: 70; Lung fibro prol: 92

What do the screens show for `CCOc1ccc(Br)c(C2(O)CC(C)N(C)CC2C)c1` (configuration not stated)?
PTEN del growth: 70; bCat KO growth: 60

Results for COC(=O)C1CN(C#N)N(c2ccc(Cl)cc2)C12c1ccccc1-c1ccccc12 (configuration not stated) ?
HUVEC prolif 384: 2.4*; PTEN del growth: 1.0*; H69AR inhibit: 2.3*; bCat KO growth: 1.2*; Lung fibro prol: 2.1*

Results for COc1ccc(-n2c(C)nc3cc(C(=O)N4CCC5(CC4)OCCO5)ccc32)cc1 ?
HUVEC prolif 384: 80; PTEN del growth: 45; H69AR inhibit: 29*; bCat KO growth: 48; Lung fibro prol: 92

How did Cc1ccc(CN2C(=O)NC(=O)C3(Cc4c(nc5ccccn5c4=O)N4CCCCCC43)C2=O)cc1 (configuration not stated) do in these assays?
HUVEC prolif 384: 88; PTEN del growth: 55; H69AR inhibit: 39*; bCat KO growth: 74; Lung fibro prol: 100

Results for CCCCCn1c(=O)c(C(=O)NCc2ccncc2)c(O)c2ccccc21 ?
HUVEC prolif 384: 67; PTEN del growth: 16; H69AR inhibit: 14*; bCat KO growth: 19; Lung fibro prol: 60

What do the screens show for `CCOc1ccc(-c2cc(C(=O)N3CCC4(CC3)OCCO4)c3ccccc3n2)cc1`?
HUVEC prolif 384: 75; H69AR inhibit: 83; Lung fibro prol: 96

Results for O=C1C2(c3ccccc3)CN3CN(C2)CC1(c1ccccc1)C3 ?
HUVEC prolif 384: 95; PTEN del growth: 101; H69AR inhibit: 86; bCat KO growth: 100; Lung fibro prol: 93

Results for CCCCn1c(N)c(C(=O)OCC2CCCO2)c2nc3ccccc3nc21 (configuration not stated) ?
HUVEC prolif 384: 60; PTEN del growth: 93; H69AR inhibit: 50; bCat KO growth: 87; Lung fibro prol: 87

Results for Nc1c(C(=O)OCC2CCCO2)c2nc3ccccc3nc2n1Cc1cccs1 (configuration not stated) ?
HUVEC prolif 384: 60; PTEN del growth: 63; H69AR inhibit: 39*; bCat KO growth: 68; Lung fibro prol: 97

How did CCCCn1c(NC(=O)c2ccc(Br)o2)c(C(=O)OCC)c2nc3ccccc3nc21 do in these assays?
PTEN del growth: 90; bCat KO growth: 82

What do the screens show for `CCN(CC)c1ccc(N=Cc2c(O)n(CCc3ccc(OC)c(OC)c3)c(=O)[nH]c2=O)cc1`?
PTEN del growth: 15; bCat KO growth: 2.7*

Results for CC(C)(C)n1c(O)c(C=Nc2ccc3c(c2)CCC3)c(=O)[nH]c1=O ?
HUVEC prolif 384: 88; PTEN del growth: 80; bCat KO growth: 98; Lung fibro prol: 96

How did Cc1cccc(-n2c(O)c(C=NCCCN3CCOCC3)c(=O)[nH]c2=O)c1C do in these assays?
PTEN del growth: 89; bCat KO growth: 92

What do the screens show for `Cc1ccc(Cn2nnnc2CN2CCC(n3nnc4cc(C(F)(F)F)ccc43)CC2)cc1`?
HUVEC prolif 384: 54; PTEN del growth: 43; H69AR inhibit: 2.0*; bCat KO growth: 47; Lung fibro prol: 75

Results for COCCCn1c(N)c(C(=O)NCCC(C)C)c2nc3ccccc3nc21 ?
HUVEC prolif 384: 87; PTEN del growth: 2.7*; H69AR inhibit: 18*; bCat KO growth: 1.6*; Lung fibro prol: 81

Results for O=c1[nH]c(=O)n(CCc2ccccc2)c(O)c1C=NCc1ccc2c(c1)OCO2 ?
HUVEC prolif 384: 71; PTEN del growth: 91; H69AR inhibit: 35*; bCat KO growth: 102; Lung fibro prol: 80

Results for CC(C)CCNC(=O)c1c(N)n(Cc2ccc3c(c2)OCO3)c2nc3ccccc3nc12 ?
HUVEC prolif 384: 15*; PTEN del growth: 19; H69AR inhibit: 6.1*; bCat KO growth: 22; Lung fibro prol: 67

From PubChem BioAssay
